Data set [1] is described as follows: Disruption of microtubule network in rat A10 cells incubated for 18 hrs by fluorescence microscopic analysis. In kind it is cell-based. In short, it runs like this:
(§1)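 A-10 cells on glass coverslips exposed to a range of compound concentrations for 18 h. Cells fixed, microtubules stained with β-tubulin antibody, nuclei with DAPI, then viewed by fluorescence microscopy. Microtubule loss estimated visually, EC50 taken from dose-response curves, two independent experiments.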

Data set [2] is described as follows: Cytotoxicity against human HPDE cells measured after 48 hrs by CellTiter 96 Aqueous One Solution Cell Proliferation Assay. It is filed as toxicity, cell-based.
Data set [3] in a line: Inhibition of bovine brain tubulin polymerization preincubated for 15 mins followed by GTP addition and measured after 20 mins. More on the design: species or system Bos taurus.
The test system of the next data set is MIA PaCa-2. The experiment in a line: Cytotoxicity against human MIA PaCa-2 cells at 1.562 to 100 uM measured after 48 hrs by CellTiter 96 Aqueous One Solution Cell Proliferation Assay. In kind it is functional, cell-based. Conditions: dose 1.562-100 µM.
For a further data set, the system named is HCT-116. The experiment in a line: Cytotoxicity against human HCT-116 cells measured after 48 hrs by CellTiter 96 Aqueous One Solution Cell Proliferation Assay. Conditions: HCT-116, 48 h. It is filed as functional, cell-based.
The target in data set [4] is T1, Tubulin (Homo sapiens) (UniProt P68371+Q9H4B7+P0DPH7+P68366+Q13509+Q71U36+P04350+Q3ZCM7+P07437+P68363+Q9BQE3+Q6PEY2+Q13885+Q9BVA1+Q9BUF5). The experiment in a line: Inhibition of [3H]colchicine binding to tubulin (unknown origin) at 50 uM relative to control. In kind it is protein-complex assay. In short, it runs like this: (§2)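 Tubulin at 1.0 μM (0.1 mg/mL), [3H]colchicine at 5.0 μM, compounds at 5 or 50 μM. Bound colchicine measured by DEAE-cellulose filter method; triplicate experiments.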

The target of data set [5] is T1, Tubulin (Homo sapiens). The experiment in a line: Inhibition of [3H]colchicine binding to tubulin (unknown origin) at 5 uM relative to control. It is filed as protein-complex assay. Summed up: as §2
The subject of a further data set is MCF7. Put plainly: Antiproliferative activity against human MCF7 cells assessed as cell growth inhibition measured after 48 hrs by sulforhodamine B assay. In kind it is functional, cell-based. Conditions: MCF7, 48 h. Summed up:
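MCF-7 cells grown 24 h without drug, then 48 h with varying compound concentrations. Total cell protein measured by sulforhodamine B assay; IC50 for growth inhibition derived.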

The test system of data set [6] is A10. Put plainly: Disruption of microtubule network in rat A10 cells at 2.5 uM incubated for 18 hrs by fluorescence microscopic analysis. In kind it is cell-based. Summed up: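 Rat A-10 cells grown on glass coverslips, exposed 18 h to a range of compound concentrations (single-concentration image at 2.5 μM), then fixed. Microtubules stained by indirect immunofluorescence with β-tubulin antibody, nuclei with 4,6-diamidino-2-phenylindole. Interphase microtubule loss scored visually by fluorescence microscopy against vehicle control.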

The subject of data set [7] is A10. The experiment in a line: Disruption of microtubule network in rat A10 cells at 15 uM incubated for 18 hrs by fluorescence microscopic analysis. In kind it is cell-based. Summed up: as §1
Data set [8] deals with A10. Put plainly: Disruption of microtubule network in rat A10 cells at 20 uM incubated for 18 hrs by fluorescence microscopic analysis. It is filed as cell-based. In short, it runs like this: as §1

9 molecules from ChEMBL document CHEMBL6096643 (Bioorg Med Chem, 2024) can be followed below.

The structures appear in SMILES notation. pEC50, pIC50: −log10 of the molar value. The source made the active and inactive calls. The calls are words filed in the database; no cut-off is given here.

In [1], `COc1cc(/C=C\c2ccccc2B(O)O)cc(OC)c1OC` showed a pEC50 of 4.29. Further, the IC50 at 48 h in data set [2] is above 50 µM. Moreover, the figures for the pIC50 (in [3]; in the data set on HCT-116; in the data set on MCF7) were below 4.40, above 5.30 and below 5.60, respectively. Moreover, the Activity entry in the data set with MIA PaCa-2 is on record as “Active; Compound Showed Less Toxicity Than Hct-116 Cells”. The inhibition entry on Tubulin (Homo sapiens) [4] and on Tubulin (Homo sapiens) [5] was “inactive” throughout.
For `COc1ccc(C(=O)c2cc(OC)c(OC)c(OC)c2)cc1B(O)O`, in data set [1], the pEC50 is 5.30. Besides, in [2], the IC50 at 48 h was above 50 µM. Moreover, the pIC50 is 4.92 in [3] and 6.52 in the data set on MCF7. Moreover, the Activity entry in the data set with MIA PaCa-2 is listed as “Active; Compound Showed Less Toxicity Than Hct-116 Cells”. Moreover, the inhibition at Tubulin (Homo sapiens) [4] came to 59%; at Tubulin (Homo sapiens) [5], 21%. The result with A10 [6] was Active.
In data set [1], `COc1cc(/C=C\c2cnc(OC)c(B(O)O)c2)cc(OC)c1OC` had a pEC50 of 5.05. For the same molecule, the IC50 at 48 h in [2] was above 50 µM. Also, the pIC50 is 4.52 in data set [3], above 5.30 in the data set with HCT-116 and 6.41 in the data set on MCF7. The inhibition entry at Tubulin (Homo sapiens) [4] and on Tubulin (Homo sapiens) [5] was “inactive” throughout. Also, in the data set with A10 [7], the result was Active.
Consider `COc1cc(/C=C\c2ccc(B(O)O)cc2)cc(OC)c1OC`, for which the pEC50 in [1] was 5.40. Also, the IC50 at 48 h in [2] was above 50 µM. For the same molecule, the pIC50 in data set [3] was 5.00; with HCT-116 it was above 5.30; with MCF7, 6.32. The values for the inhibition on Tubulin (Homo sapiens) [4] and at Tubulin (Homo sapiens) [5] were 77% and 6.4%, respectively. Further, the outcome in the data set with A10 [8] was Active.
`COc1cc(/C=C\c2cccc(B(O)O)c2)cc(OC)c1OC` showed a pEC50 in data set [1] of 5.05. In data set [2], the IC50 at 48 h was above 50 µM. Also, the pIC50 in [3] was 4.57; in the data set with HCT-116 it was above 5.30; in the data set on MCF7, 6.07. Further, the inhibition entry on Tubulin (Homo sapiens) [4] and on Tubulin (Homo sapiens) [5] was “inactive” each time.
The molecule `COc1ccc(/C=C\c2cc(OC)c(OC)c(OC)c2)cc1O` [COMBRETASTATIN A4] showed a negative logarithm of the EC50 (pEC50) in data set [1] above 7.60. The molecule further returned an IC50 at 48 h in [2] above 50 µM.
On to `COc1cc(C(=O)c2cnc(OC)c(B(O)O)c2)cc(OC)c1OC`, for which, in [1], the pEC50 is below 4.30. In addition, in [2], the IC50 at 48 h was above 50 µM. In addition, the pIC50 in [3] is below 4.40; in the data set with MCF7, below 5.60. The inhibition entry at Tubulin (Homo sapiens) [4] and at Tubulin (Homo sapiens) [5] was “inactive” each time.
`COc1ccc(/C=C\c2cc(OC)c(OC)c(OC)c2)cc1B(O)O` showed a pEC50 in data set [1] of 7.24. In addition, the IC50 at 48 h in data set [2] was above 50 µM. This molecule also gave a pIC50 in data set [3] of 5.82. The same molecule displayed an inhibition at Tubulin (Homo sapiens) [4] of 99%.
With `COc1ccc(C(=O)c2cc(OC)c(OC)c(OC)c2)cc1O` [PHENSTATIN], the IC50 at 48 h in [2] is above 50 µM. In [3], this molecule showed a pIC50 of 6.00. Further, the inhibition entry at Tubulin (Homo sapiens) [4] was “inactive”. Further, the inhibition on Tubulin (Homo sapiens) [5] was 86%.

As a reminder, the pEC50 is the negative decadic logarithm of the EC50, by convention in mol/L. Higher therefore signals a small EC50. As usually defined, the IC50 is the concentration at which inhibition is half-maximal. A lower IC50 goes with greater potency in that assay. For orientation: pIC50 means the negative decadic logarithm of the IC50, by convention in mol/L. What is called inhibition is the change of the read-out against control, counted positive when it falls.
